# PostGolgi ctrl: growth inhibition of yeast control strain, primary screen, counter-screen for post-Golgi transport modulator project; efflux-deficient yeast background strain, growth absorbance A615, 16 h; inhibition, % at 10 µM; 98,000 tested, 5% active; AID 738, 2007
# PostGolgi yeast: phenotypic screen on post-Golgi transport, primary screen; post-Golgi transport phenotypic cell assay; inhibition, % at 10 µM; 98,000 tested, 0.9% active;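 also: yeast cells grown in 1536-well plates; yeast grown about 18 h at 30C before absorbance read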
# Ecoli tolC: growth inhibitors of E. coli tolC mutant, primary screen, strain BW25113 ΔtolC::kan, 384-well. OD615. growth inhibition, % at 10 µM (by protocol). 65,000 tested, 2.2% active. AID 573, 2007;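 active = growth inhibition at or above a cutoff equal to the mean over every tested compound plus 3 SD, cut at about 60% in these data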;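 also: growth measured after 20 h incubation at 37 °C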
#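 System: E. coli ΔtolC::kan strain BW25113; Buffer or medium: LB broth supplemented with 50 µg/mL kanamycin; Compound: 10 µM final, single dose; Incubation: bacterial growth with compound for 20 h at 37 °C; Signal: A615 absorbance measurement; Evaluation: growth inhibition in percent.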
# PLAP act: PLAP enzyme activators, biochemical, luminescence, HTS; Alkaline phosphatase, placental type (Homo sapiens), P05187; purified PLAP enzyme, luminescent substrate read-out; hits give high values; activation fold at 20 µM; 96,000 tested, 1.2% active; in the data active = activation fold above about 2
# HePTP inh: inhibitors of human HePTP phosphatase, primary screen, biochemical, absorbance, leukemia target; 110,000 tested, 0.64% active; inhibition, % at 20 µM; AID 521, 2006; recombinant HePTP phosphatase activity, OD absorbance; Tyrosine-protein phosphatase non-receptor type 7 (Homo sapiens), P35236; in the data active = inhibition above about 50%;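 also: plate controls were vehicle for no effect and reference inhibitor for full effect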
# Target sequence (P35236 whole entry, looked up): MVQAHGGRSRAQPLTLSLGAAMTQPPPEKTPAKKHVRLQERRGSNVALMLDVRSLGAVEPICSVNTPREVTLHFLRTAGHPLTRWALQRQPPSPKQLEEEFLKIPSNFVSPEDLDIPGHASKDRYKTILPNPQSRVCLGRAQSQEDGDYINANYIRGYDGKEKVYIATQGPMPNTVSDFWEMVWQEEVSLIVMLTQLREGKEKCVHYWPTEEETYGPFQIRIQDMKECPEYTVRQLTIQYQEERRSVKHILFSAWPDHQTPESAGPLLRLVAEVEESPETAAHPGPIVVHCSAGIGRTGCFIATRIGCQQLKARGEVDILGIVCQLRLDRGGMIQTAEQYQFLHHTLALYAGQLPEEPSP
# E coli WT exp: growth inhibitors of wild-type E. coli, primary screen, strain BW25113, expanded library, OD600. growth inhibition, % at 100 µM. OD600 absorbance. 98,000 tested, 0.15% active;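 active = growth inhibition above about 50% at one test dose, limit read from the data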;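 also: growth measured after 20 h incubation at 37 °C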
# * marks the source's active call; other numbers are inactive results; . = no result given. Compounds with a hit are over-represented: about 5.4% of the library has one in this group of screens. Rule as the data show it, unless noted: active = inhibition above about 30%; inactive = the rest.
SMILES,PostGolgi ctrl,PostGolgi yeast,Ecoli tolC,PLAP act,HePTP inh,E coli WT exp
O=C(Nc1ccccc1N1CCCCC1)c1cccs1,51*,2,100*,0.8,5,-6
CCOc1cc(S(=O)(=O)Nc2ccccc2CC)ccc1Cl,59*,11,.,1,.,2
CC(=O)c1ccc(N2C(=O)C=CC2=O)cc1,.,.,.,.,5,.
O=C1c2ccccc2C(=O)N1/N=C/c1c(O)ccc2ccccc12,.,.,.,.,-6,.
N#CC1=C2SCC(O)(c3ccccc3)N2C(=O)CC1c1ccccc1 (stereo not given),1,41*,13,1.2,6,-10
CCOc1cc(N2CCOCC2)c(OCC)cc1NC(=O)CN1C(=O)NC2(CCc3ccccc32)C1=O (stereo not given),4,0,.,1.5,.,9
COc1ccccc1C1SCCN1S(=O)(=O)c1cccc(C(F)(F)F)c1 (stereo not given),-3,-3,63*,1,-13,-18
Cc1c(NS(=O)(=O)c2ccccc2)c(=O)n(-c2ccccc2)n1C,0,8,.,1,.,0
Cc1ccc(-c2cc(-c3ccccc3[N+](=O)[O-])[nH]n2)c(O)c1,41*,-2,.,2*,.,26
Cc1cc(NC(=O)c2ccccc2)sc1C,-4,16,98*,1,2,54*
CCCOc1nc2c(c(=O)n(C)c(=O)n2C)n1Cc1cccc2ccccc12,37*,4,65*,1.6,4,-6
CCc1[nH]c(=O)c(C#N)c2c1CCCC2,32*,8,5,1.3,4,-4
Cc1ccc(N(CC(O)CN2CCCC2)S(=O)(=O)c2ccc(C)cc2)cc1 (stereo not given),46*,-1,-2,1.3,17,2
Cc1cc(C(F)(F)F)nn1CC(=O)NNC(=S)Nc1ccc(F)cc1,5,2,.,2.8*,.,0
C=CCOc1c(Cl)cc(/C=C2/C(=O)NN(c3ccc(Br)cc3)C2=O)cc1OC,.,.,.,.,-8,.
CC1=C(C(=O)Nc2ccc(Cl)cc2)C(c2ccc(F)cc2)NC(=S)N1 (stereo not given),.,.,.,.,-2,.
N#Cc1cn(Cc2ccccc2)c2ccccc12,19,10,71*,0.7,16,5
Clc1ccc(/C=N/NC(=Nc2ccccc2)c2ccccn2)c(Cl)c1,37*,0,.,1,.,-22
CC(=O)Nc1cccc(/C(C)=N/N=C2/NC(=O)C(CC(=O)Nc3ccc(Cl)cc3Cl)S2)c1 (stereo not given),.,.,.,.,-1,.
COC(=O)c1cccc(NC(=O)COc2ccc(Cl)cc2)c1,.,.,.,.,-1,.
O=C(N/N=C/c1ccccn1)/C(=C\c1ccc2c(c1)OCO2)NC(=O)c1ccccc1,.,.,.,.,-6,.
CCOC(=O)c1ccc(-n2c(=O)[nH]c3ccccc3c2=O)cc1,11,-3,12,2*,0,-8
Cc1ccc(C(=O)Nn2c(O)c(C3=c4ccccc4=NC3=O)sc2=S)cc1,.,.,.,.,-14,.
O=C(Nc1ncc(Cc2cccc(Cl)c2)s1)c1cccs1,47*,1,.,0.9,.,-17
O=C(Nc1ccc2nc(-c3cccs3)[nH]c2c1)c1ccco1,0,3,90*,.,4,-2
SMILES,PostGolgi ctrl,PostGolgi yeast,Ecoli tolC,PLAP act,HePTP inh,E coli WT exp
CCCCNS(=O)(=O)c1ccc2nc(SCC(=O)c3ccc(C#N)cc3)[nH]c2c1,13,24,-3,2*,15,-2
O=C(Nc1ccc(Cl)cc1)N1CCSCC1,44*,-2,-10,1,-2,-1
Cc1cc(C)c(NC(=O)CN(C2CCCCC2)C2CCCCC2)c(C)c1,53*,32*,.,1.3,.,0
COc1cc(OC)c(C#N)c(S(=O)Cc2ccccc2)c1 (stereo not given),36*,13,0,1.1,-4,0
O=C(CCSc1nc(-c2ccco2)cc(C(F)(F)F)n1)N1CCN(c2ccccn2)CC1,30*,5,60,1.5,5,-27
CN(C)C(=O)c1ccccc1Sc1cc(Cl)ccc1Cl,35*,5,.,1.1,.,6
Cc1ccc(S(=O)(=O)N2CCN(C(=O)N(c3ccccc3)c3ccccc3)CC2)cc1,94*,-8,.,1.6,.,-6
CCCc1nc(SCc2ccccn2)c2c(=O)n(C)c(=O)n(C)c2n1,29,2,22,1.2,4,-3
COc1ccc(OC)c(/C=N/NC(=O)C(=O)Nc2ccc(OC)cc2OC)c1,.,.,.,.,4,.
COc1ccc(Cn2c(SCc3ccc(C)cc3)nc3cc(OC)c(OC)cc3c2=N)cc1Cl,68*,33*,.,1.7,.,-6
Cc1cccc2sc(NC(=O)CN(C)S(=O)(=O)c3ccc(Br)s3)nc12,70*,4,92*,1,10,-10
O=C1N=c2ccccc2=C1c1sc(Nc2cccc(O)c2)nc1O,.,.,.,.,-9,.
CC1=C(C(=O)OC(C)C)C(c2ccc(Cl)cc2)NC(=O)N1 (stereo not given),.,.,.,.,6,.
O/N=C/c1cc(Cl)ccc1OCc1cccc2ccccc12,61*,24,.,0.5,.,-7
Cc1ccc2c(c1C)NC(C(=O)O)C1CC=CC21 (stereo not given),0,-13,-11,1.3,.,-15
O=C1C2C3C=CC(CC3)C2C(=O)N1/N=C/c1ccc(I)o1 (stereo not given),.,.,.,.,3,.
O=C(O)CCCNC(=O)/C(=C\c1ccc(Cl)cc1)NC(=O)c1ccccc1,.,.,.,.,-1,.
O=C(NC(C(=O)c1ccccc1)N1CCCCC1)c1ccccc1 (stereo not given),-4,38*,11,1.1,-10,6
N=c1c(S(=O)(=O)c2ccccc2)cc2c(=O)n3ccccc3nc2n1CCN1CCOCC1,.,.,-12,.,-1,.
O=C1CCCC(O)=C1C(C1=C(O)CCCC1=O)c1ccc(Cl)cc1,.,.,.,.,-2,.
O=C(OCc1ccccc1)C1CCCN1C(=O)c1cccs1 (stereo not given),1,-6,11,1,7,0
O=C(O)C1Nc2c(C(=O)N3CCOCC3)cccc2C2C=CCC12 (stereo not given),1,-6,-2,1.5,25,-4
Cc1ccc(/C(N)=N/OC(=O)c2ccc([N+](=O)[O-])cc2)cc1,.,.,.,.,6,.
COc1cc(CNCC(O)c2ccccc2)ccc1OCc1ccc(Cl)nc1 (stereo not given),4,0,.,1.8,.,6
CC(=O)c1ccc(NC(=O)CN(c2ccccc2)S(=O)(=O)c2ccccc2[N+](=O)[O-])cc1,.,.,.,.,-12,.
COc1ccc(-c2nc3ccccc3c(=O)n2-c2nc3ccccc3n2C)cc1,.,.,.,.,-1,.
O=[N+]([O-])c1ccc(Cl)cc1NCCOc1cccc2ccccc12,.,.,.,.,4,.
COc1cc(/C=N/NC(=O)CCNc2n[nH]c(=O)[nH]c2=O)cc(Br)c1O,.,.,.,.,4,.
Cc1ccccc1Cn1c(-c2cncs2)nc2ccccc21,35*,24,30,0.9,0,-5
Cc1nc(Nc2ccccc2)[nH]c(=O)c1CCC(C)C,18,-3,25,0.9,2,-5

# Source: PubChem
